Numbered stars: 1 amine (or outer) side, 2 acyl side, 3 side chain; on linkers, the order of the positions; unused ones are H or OH. Bridge positions count the residues as written; N and C are the ends. Square brackets hold non-standard residues; d marks the D form. Peptide text beside a SMILES is read from it. X1 = O=C(CC1(S[*:2])CCCCC1)[*:1]
Species on record: Rattus norvegicus
Test: Antidiuretic potency was evaluated and expressed as effective dose.
Format: functional, Urine
Settings: not given
How it was run: (§1)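 Antagonism tested in vivo in water-loaded rats under ethanol anesthesia, with ADH as the agonist standard. The effective dose is the antagonist amount that halves the response to agonist. An in vivo pA₂ was estimated by dividing the effective dose by an assumed volume of distribution of 67 mL/kg. Values reported as mean ± SE.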

| SMILES | ED50 |
| --- | --- |
| CC[C@H](C)[C@@H]1NC(=O)[C@H](Cc2ccccc2)NC(=O)[C@@H](Cc2c[nH]c3ccccc23)NC(=O)CC2(CCCCC2)SSC[C@@H](C(=O)N2CCC[C@H]2C(=O)N[C@@H](CCCN=C(N)N)C(=O)NCC(N)=O)NC(=O)[C@H](CC(N)=O)NC1=O [listing 1 of 2 here] | 8.3 nM |
| CC[C@H](C)[C@@H]1NC(=O)[C@H](Cc2ccccc2)NC(=O)[C@@H](Cc2ccccc2)NC(=O)CC2(CCCCC2)SSC[C@@H](C(=O)N2CCC[C@H]2C(=O)N[C@@H](CCCN=C(N)N)C(=O)NCC(N)=O)NC(=O)[C@H](CC(N)=O)NC1=O ([dF]FINCPRG-NH2; linker N-5 via X1) [listing 1 of 2 here] | 0.87 M |
| CC[C@H](C)[C@@H]1NC(=O)[C@@H](Cc2c[nH]c3ccccc23)NC(=O)CC2(CCCCC2)SSC[C@@H](C(=O)N2CCC[C@H]2C(=O)N[C@@H](CCCN=C(N)N)C(=O)NCC(N)=O)NC(=O)[C@H](CC(N)=O)NC(=O)[C@H](CCC(N)=O)NC1=O ([dW]IQNCPRG-NH2; linker N-5 via X1) [listing 1 of 2 here] | < 1680 nM |

Species on record: Rattus norvegicus
Test: Competitive antagonist action against oxytocin contractile action in rat uterus(in vitro)
Format: functional
Settings: read-out: pA2 (converted)
How it was run: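 Isolated uteri from rats in natural estrus, incubated in Van Dyke-Hastings solution with 0.5 mM Mg²⁺. Isometric contractions to synthetic OT recorded by force transducer; response quantified by integrating area under peaks. pA₂ determined by Schild method; at least four separate assays per antagonist.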

| SMILES | Kb |
| --- | --- |
| CC[C@H](C)[C@@H]1NC(=O)[C@@H](Cc2c[nH]c3ccccc23)NC(=O)CC2(CCCCC2)SSC[C@@H](C(=O)N2CCC[C@H]2C(=O)N[C@@H](CCCN=C(N)N)C(=O)NCC(N)=O)NC(=O)[C@H](CC(N)=O)NC(=O)[C@H]([C@@H](C)O)NC1=O [listing 1 of 2 here] | 33.1 nM |
| CC[C@H](C)[C@@H]1NC(=O)[C@@H](Cc2c[nH]c3ccccc23)NC(=O)CC2(CCCCC2)SSC[C@@H](C(=O)N2CCC[C@H]2C(=O)N[C@@H](CCCN=C(N)N)C(=O)NCC(N)=O)NC(=O)[C@H](CC(N)=O)NC(=O)[C@H](C(C)C)NC1=O [listing 1 of 2 here] | 26.3 nM |
| CC[C@H](C)[C@@H]1NC(=O)[C@H](Cc2ccccc2)NC(=O)[C@@H](Cc2c[nH]c3ccccc23)NC(=O)CC2(CCCCC2)SSC[C@@H](C(=O)N2CC=C[C@H]2C(=O)N[C@@H](CCCN=C(N)N)C(=O)NCC(N)=O)NC(=O)[C@H](CC(N)=O)NC1=O [listing 1 of 2 here] | 38 nM |
| CC[C@H](C)[C@@H]1NC(=O)[C@H]([C@@H](C)CC)NC(=O)[C@@H](Cc2c[nH]c3ccccc23)NC(=O)CC2(CCCCC2)SSC[C@@H](C(=O)N2CCC[C@H]2C(=O)N[C@@H](CCCN=C(N)N)C(=O)NCC(N)=O)NC(=O)[C@H](CC(N)=O)NC1=O [listing 1 of 2 here] | 34.7 nM |
| CC[C@H](C)[C@@H]1NC(=O)[C@H](Cc2ccc(Cl)cc2)NC(=O)[C@@H](Cc2c[nH]c3ccccc23)NC(=O)CC2(CCCCC2)SSC[C@@H](C(=O)N2CCC[C@H]2C(=O)N[C@@H](CCCN=C(N)N)C(=O)NCC(N)=O)NC(=O)[C@H](CC(N)=O)NC1=O [listing 1 of 2 here] | 36.3 nM |
| NC(=O)CC[C@@H]1NC(=O)[C@H](Cc2ccccc2)NC(=O)[C@@H](Cc2c[nH]c3ccccc23)NC(=O)CC2(CCCCC2)SSC[C@@H](C(=O)N2CCC[C@H]2C(=O)N[C@@H](CCCN=C(N)N)C(=O)NCC(N)=O)NC(=O)[C@H](CC(N)=O)NC1=O [listing 1 of 2 here] | 26.3 nM |
| CCNC(=O)CNC(=O)[C@H](CCCN=C(N)N)NC(=O)[C@@H]1CCCN1C(=O)[C@@H]1CSSC2(CCCCC2)CC(=O)N[C@H](Cc2c[nH]c3ccccc23)C(=O)N[C@@H](Cc2ccccc2)C(=O)N[C@@H](CCC(N)=O)C(=O)N[C@@H](CC(N)=O)C(=O)N1 [listing 1 of 2 here] | 32.4 nM |
| CC[C@H](C)[C@@H]1NC(=O)[C@H](Cc2ccccc2)NC(=O)[C@@H](Cc2c[nH]c3ccccc23)NC(=O)CC2(CCCCC2)SSC[C@@H](C(=O)N2CCC[C@H]2C(=O)N[C@@H](CCCN=C(N)N)C(=O)NCC(N)=O)NC(=O)[C@H](CC(N)=O)NC1=O [listing 2 of 2 here] | 30.9 nM |
| CC[C@H](C)[C@@H]1NC(=O)[C@H](Cc2ccccc2)NC(=O)[C@@H](Cc2ccccc2)NC(=O)CC2(CCCCC2)SSC[C@@H](C(=O)N2CCC[C@H]2C(=O)N[C@@H](CCCN=C(N)N)C(=O)NCC(N)=O)NC(=O)[C@H](CC(N)=O)NC1=O ([dF]FINCPRG-NH2; linker N-5 via X1) [listing 2 of 2 here] | 44.7 nM |

Species on record: Rattus norvegicus
Test: Antidiuretic action in water-loaded rats under ethanol anesthesia.
Format: functional, organism-based
Settings: Urine, read-out: pA2 (converted)
How it was run: as §1

| SMILES | Kb |
| --- | --- |
| CC[C@H](C)[C@@H]1NC(=O)[C@H](Cc2ccccc2)NC(=O)[C@@H](Cc2c[nH]c3ccccc23)NC(=O)CC2(CCCCC2)SSC[C@@H](C(=O)N2CCC[C@H]2C(=O)N[C@@H](CCCN=C(N)N)C(=O)NCC(N)=O)NC(=O)[C@H](CC(N)=O)NC1=O [listing 2 of 2 here] | 7.94 nM |
| CC[C@H](C)[C@@H]1NC(=O)[C@H](Cc2ccccc2)NC(=O)[C@@H](Cc2ccccc2)NC(=O)CC2(CCCCC2)SSC[C@@H](C(=O)N2CCC[C@H]2C(=O)N[C@@H](CCCN=C(N)N)C(=O)NCC(N)=O)NC(=O)[C@H](CC(N)=O)NC1=O ([dF]FINCPRG-NH2; linker N-5 via X1) [listing 2 of 2 here] | 8.13 nM |
| CC[C@H](C)[C@@H]1NC(=O)[C@@H](Cc2c[nH]c3ccccc23)NC(=O)CC2(CCCCC2)SSC[C@@H](C(=O)N2CCC[C@H]2C(=O)N[C@@H](CCCN=C(N)N)C(=O)NCC(N)=O)NC(=O)[C@H](CC(N)=O)NC(=O)[C@H](CCC(N)=O)NC1=O ([dW]IQNCPRG-NH2; linker N-5 via X1) [listing 2 of 2 here] | > 1380 nM |

Species on record: Rattus norvegicus
Test: Effective dose (antagonist) that reduces the response to an agonist (oxytocin) by one-half.
Format: functional
Settings: not given
How it was run: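 Isolated estrous rat uterus in Van Dyke-Hastings solution with 0.5 mM Mg²⁺; OT-evoked isometric contractions quantified as integrated peak area. Effective dose taken as molar antagonist concentration halving the agonist response; at least four separate assays.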

| SMILES | ED50 |
| --- | --- |
| CC[C@H](C)[C@@H]1NC(=O)[C@@H](Cc2c[nH]c3ccccc23)NC(=O)CC2(CCCCC2)SSC[C@@H](C(=O)N2CCC[C@H]2C(=O)N[C@@H](CCCN=C(N)N)C(=O)NCC(N)=O)NC(=O)[C@H](CC(N)=O)NC(=O)[C@H]([C@@H](C)O)NC1=O [listing 2 of 2 here] | 46.8 nM |
| CC[C@H](C)[C@@H]1NC(=O)[C@@H](Cc2c[nH]c3ccccc23)NC(=O)CC2(CCCCC2)SSC[C@@H](C(=O)N2CCC[C@H]2C(=O)N[C@@H](CCCN=C(N)N)C(=O)NCC(N)=O)NC(=O)[C@H](CC(N)=O)NC(=O)[C@H](C(C)C)NC1=O [listing 2 of 2 here] | 26.9 nM |
| CC[C@H](C)[C@@H]1NC(=O)[C@H](Cc2ccccc2)NC(=O)[C@@H](Cc2c[nH]c3ccccc23)NC(=O)CC2(CCCCC2)SSC[C@@H](C(=O)N2CC=C[C@H]2C(=O)N[C@@H](CCCN=C(N)N)C(=O)NCC(N)=O)NC(=O)[C@H](CC(N)=O)NC1=O [listing 2 of 2 here] | 38.6 nM |
| CC[C@H](C)[C@@H]1NC(=O)[C@H]([C@@H](C)CC)NC(=O)[C@@H](Cc2c[nH]c3ccccc23)NC(=O)CC2(CCCCC2)SSC[C@@H](C(=O)N2CCC[C@H]2C(=O)N[C@@H](CCCN=C(N)N)C(=O)NCC(N)=O)NC(=O)[C@H](CC(N)=O)NC1=O [listing 2 of 2 here] | 35.3 nM |
| CC[C@H](C)[C@@H]1NC(=O)[C@H](Cc2ccc(Cl)cc2)NC(=O)[C@@H](Cc2c[nH]c3ccccc23)NC(=O)CC2(CCCCC2)SSC[C@@H](C(=O)N2CCC[C@H]2C(=O)N[C@@H](CCCN=C(N)N)C(=O)NCC(N)=O)NC(=O)[C@H](CC(N)=O)NC1=O [listing 2 of 2 here] | 40.2 nM |
| NC(=O)CC[C@@H]1NC(=O)[C@H](Cc2ccccc2)NC(=O)[C@@H](Cc2c[nH]c3ccccc23)NC(=O)CC2(CCCCC2)SSC[C@@H](C(=O)N2CCC[C@H]2C(=O)N[C@@H](CCCN=C(N)N)C(=O)NCC(N)=O)NC(=O)[C@H](CC(N)=O)NC1=O [listing 2 of 2 here] | 27 nM |
| CCNC(=O)CNC(=O)[C@H](CCCN=C(N)N)NC(=O)[C@@H]1CCCN1C(=O)[C@@H]1CSSC2(CCCCC2)CC(=O)N[C@H](Cc2c[nH]c3ccccc23)C(=O)N[C@@H](Cc2ccccc2)C(=O)N[C@@H](CCC(N)=O)C(=O)N[C@@H](CC(N)=O)C(=O)N1 [listing 2 of 2 here] | 32.9 nM |
| CC[C@H](C)[C@@H]1NC(=O)[C@H](Cc2ccccc2)NC(=O)[C@@H](Cc2c[nH]c3ccccc23)NC(=O)CC2(CCCCC2)SSC[C@@H](C(=O)N2CCC[C@H]2C(=O)N[C@@H](CCCN=C(N)N)C(=O)NCC(N)=O)NC(=O)[C@H](CC(N)=O)NC1=O [listing 1 of 2 here] | 30.9 nM |
| CC[C@H](C)[C@@H]1NC(=O)[C@H](Cc2ccccc2)NC(=O)[C@@H](Cc2ccccc2)NC(=O)CC2(CCCCC2)SSC[C@@H](C(=O)N2CCC[C@H]2C(=O)N[C@@H](CCCN=C(N)N)C(=O)NCC(N)=O)NC(=O)[C@H](CC(N)=O)NC1=O ([dF]FINCPRG-NH2; linker N-5 via X1) [listing 1 of 2 here] | 46.6 nM |

From ChEMBL document CHEMBL1125243, “Design of potent oxytocin antagonists featuring D-tryptophan at position 2” (J Med Chem, 1991)
